Series [1] can be described thus: Retention time in potassium phosphate buffer treated with amiodarone hydrochloride at 30 uM by HPLC analysis. The series is classed as physicochemical.
In series [2] the target is T1, Cytochrome P450 2J2 (Homo sapiens, UniProt P51589).
T1 sequence (P51589 whole entry): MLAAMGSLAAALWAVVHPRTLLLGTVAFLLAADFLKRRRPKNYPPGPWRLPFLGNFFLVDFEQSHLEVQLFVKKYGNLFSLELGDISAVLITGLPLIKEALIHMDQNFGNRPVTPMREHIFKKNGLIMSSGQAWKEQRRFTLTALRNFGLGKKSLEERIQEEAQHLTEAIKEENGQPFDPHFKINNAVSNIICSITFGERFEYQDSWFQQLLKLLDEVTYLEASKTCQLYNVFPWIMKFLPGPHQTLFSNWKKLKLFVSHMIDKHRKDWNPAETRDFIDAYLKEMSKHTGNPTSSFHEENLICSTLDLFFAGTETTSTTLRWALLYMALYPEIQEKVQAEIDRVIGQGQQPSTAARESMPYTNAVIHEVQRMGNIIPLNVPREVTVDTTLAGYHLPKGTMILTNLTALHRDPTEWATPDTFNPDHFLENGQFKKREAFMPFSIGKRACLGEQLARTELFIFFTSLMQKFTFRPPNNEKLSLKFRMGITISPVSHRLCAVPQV
Briefly: Drug metabolism in human liver microsomes assessed as CYP2J2-mediated compound formation treated with amiodarone at 1 uM after 5 to 45 mins by LC-MS/MS analysis. The class given is ADME. A general note: Liver microsomes are a subcellular fraction often used to study metabolism.

Series [3] has as its target T1, Cytochrome P450 2J2. Briefly: Drug metabolism assessed as recombinant CYP2J2 (unknown origin)-mediated compound formation treated with amiodarone at 1 uM after 5 to 45 mins by LC-MS/MS analysis. To be noted: recombinant enzyme. The class given is ADME. Put shortly: (§1)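 Preincubated, then started with NADPH-regenerating system (1 mM NADPH final). Aliquots taken at 0, 5, 10, 20, 30, 45 min and quenched in acetonitrile with internal standard. No-NADPH controls included. Products measured by LC-MS/MS.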

The target of series [4] is Cytochrome P450 3A4 (Homo sapiens, UniProt P08684). Briefly: Drug metabolism assessed as recombinant CYP3A4 (unknown origin)-mediated compound formation treated with amiodarone at 1 uM after 5 to 45 mins by LC-MS/MS analysis. The class given is ADME. To be noted: recombinant enzyme. In short, it runs like this: as §1
For series [5], the target named is T2, CYP2J2 (Homo sapiens, UniProt P51589).
T2 sequence (P51589 whole entry): T1 sequence (P51589 whole entry)
Briefly: in vitro.

Series [6] deals with T2, CYP2J2. Briefly: in vitro. The conditions noted are these: recombinant enzyme.
Series [7] addresses T3, CYP2C8 (Homo sapiens, UniProt P10632).
T3 sequence (P10632 whole entry): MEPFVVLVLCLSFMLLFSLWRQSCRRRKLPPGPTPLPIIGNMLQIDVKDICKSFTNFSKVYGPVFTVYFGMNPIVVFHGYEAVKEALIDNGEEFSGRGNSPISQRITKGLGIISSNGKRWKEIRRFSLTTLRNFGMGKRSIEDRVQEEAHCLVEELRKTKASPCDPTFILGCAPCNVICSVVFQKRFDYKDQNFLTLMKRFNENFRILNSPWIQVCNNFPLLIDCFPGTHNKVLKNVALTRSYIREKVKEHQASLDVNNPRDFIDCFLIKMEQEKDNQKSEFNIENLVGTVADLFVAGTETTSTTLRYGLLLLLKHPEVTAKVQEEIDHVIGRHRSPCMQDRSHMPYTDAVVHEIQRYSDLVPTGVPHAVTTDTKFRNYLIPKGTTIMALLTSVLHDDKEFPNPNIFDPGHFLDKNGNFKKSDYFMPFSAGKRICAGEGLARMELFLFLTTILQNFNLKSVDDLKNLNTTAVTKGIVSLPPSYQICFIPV
Briefly: in vitro. To be noted: human liver microsomes, probe paclitaxel (metabolite formation).

Series [8] has as its target T1, Cytochrome P450 2J2. Briefly: Drug metabolism in human liver microsomes assessed as CYP2J2-mediated astemizole O-demethylation measured per pmol protein at 0.3 uM after 5 mins by LC-MS/MS analysis. The series is classed as ADME.
Series [9] deals with T4, CYP1A2 (Homo sapiens, UniProt P05177).
T4 sequence (P05177 whole entry): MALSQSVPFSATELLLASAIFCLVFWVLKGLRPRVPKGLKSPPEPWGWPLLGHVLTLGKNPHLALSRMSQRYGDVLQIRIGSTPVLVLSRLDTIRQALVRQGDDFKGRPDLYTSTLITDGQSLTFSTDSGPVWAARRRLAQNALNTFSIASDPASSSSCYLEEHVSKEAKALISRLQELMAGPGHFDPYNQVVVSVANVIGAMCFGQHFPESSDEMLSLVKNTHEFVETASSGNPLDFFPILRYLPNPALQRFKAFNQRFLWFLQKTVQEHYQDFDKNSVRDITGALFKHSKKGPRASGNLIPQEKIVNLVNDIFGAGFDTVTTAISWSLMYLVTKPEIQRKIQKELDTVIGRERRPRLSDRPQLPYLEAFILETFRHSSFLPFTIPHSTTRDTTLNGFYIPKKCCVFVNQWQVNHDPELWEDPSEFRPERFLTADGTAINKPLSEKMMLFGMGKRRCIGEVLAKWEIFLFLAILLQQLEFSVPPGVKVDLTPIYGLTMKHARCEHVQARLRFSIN
Briefly: Inhibition of CYP1A2-mediated phenacetin metabolite formation in human liver microsomes at 0.3 uM after 8 mins by LC-MS/MS analysis relative to control. The series is classed as ADME. The conditions noted are these: probe phenacetin (metabolite formation). In short, it runs like this: (§2)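 Pooled HLM with probe cocktail: phenacetin 10 µM, paclitaxel 5 µM, diclofenac 5 µM, S-mephenytoin 40 µM, dextromethorphan 5 µM, midazolam 2 µM. […] Preincubated 15 min, then started with NADPH-regenerating system (1 mM NADPH). Reaction run 8 min, quenched in acetonitrile with internal standard. Metabolites measured by LC-MS/MS; % inhibition given as mean ± S.D.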

Series [10] concerns the target T3, CYP2C8. Briefly: Inhibition of CYP2C8-mediated paclitaxel metabolite formation in human liver microsomes at 0.3 uM after 8 mins by LC-MS/MS analysis relative to control. The class given is ADME. To be noted: probe paclitaxel (metabolite formation). Put shortly: as §2
Series [11] has as its target CYP2C9 (Homo sapiens, UniProt P11712). Briefly: Inhibition of CYP2C9-mediated diclofenac metabolite formation in human liver microsomes at 0.3 uM after 8 mins by LC-MS/MS analysis relative to control. To be noted: probe diclofenac (metabolite formation). The series is classed as ADME. In short, it runs like this: as §2
Series [12] deals with CYP2C19 (Homo sapiens, UniProt P33261). Briefly: Inhibition of CYP2C19-mediated S-mephenytoin metabolite formation in human liver microsomes at 0.3 uM after 8 mins by LC-MS/MS analysis relative to control. The class given is ADME. The conditions noted are these: probe S-mephenytoin (metabolite formation). Put shortly:
as §2

In series [13] the target is CYP2D6 (Homo sapiens, UniProt P10635). Briefly: Inhibition of CYP2D6-mediated dextromethorphan metabolite formation in human liver microsomes at 0.3 uM after 8 mins by LC-MS/MS analysis relative to control. The class given is ADME. The conditions noted are these: probe dextromethorphan (metabolite formation). Put shortly: as §2
In series [14] the target is CYP3A4 (Homo sapiens, UniProt P08684). Briefly: Inhibition of CYP3A4-mediated midazolam metabolite formation in human liver microsomes at 0.3 uM after 8 mins by LC-MS/MS analysis relative to control. The series is classed as ADME. The conditions noted are these: probe midazolam (metabolite formation). In short, it runs like this: as §2
Series [15] deals with T5, Cytochrome P450 1A2 (Homo sapiens, UniProt P05177).
T5 sequence (P05177 whole entry): T4 sequence (P05177 whole entry)

Series [16] addresses T6, Cytochrome P450 2C8 (Homo sapiens, UniProt P10632).
T6 sequence (P10632 whole entry): T3 sequence (P10632 whole entry)

In series [17] the target is Cytochrome P450 2C9 (Homo sapiens, UniProt P11712).
Series [18] addresses Cytochrome P450 2C19 (Homo sapiens, UniProt P33261).
In series [19] the target is Cytochrome P450 2D6 (Homo sapiens, UniProt P10635).

We go through 4 compounds from ChEMBL document CHEMBL3526133, “Identifying a selective substrate and inhibitor pair for the evaluation of CYP2J2 activity” (Drug Metab Dispos, 2012).

Bounds are passed on as bounds.

Chain of Cytochrome P450 3A4 (P08684 whole entry): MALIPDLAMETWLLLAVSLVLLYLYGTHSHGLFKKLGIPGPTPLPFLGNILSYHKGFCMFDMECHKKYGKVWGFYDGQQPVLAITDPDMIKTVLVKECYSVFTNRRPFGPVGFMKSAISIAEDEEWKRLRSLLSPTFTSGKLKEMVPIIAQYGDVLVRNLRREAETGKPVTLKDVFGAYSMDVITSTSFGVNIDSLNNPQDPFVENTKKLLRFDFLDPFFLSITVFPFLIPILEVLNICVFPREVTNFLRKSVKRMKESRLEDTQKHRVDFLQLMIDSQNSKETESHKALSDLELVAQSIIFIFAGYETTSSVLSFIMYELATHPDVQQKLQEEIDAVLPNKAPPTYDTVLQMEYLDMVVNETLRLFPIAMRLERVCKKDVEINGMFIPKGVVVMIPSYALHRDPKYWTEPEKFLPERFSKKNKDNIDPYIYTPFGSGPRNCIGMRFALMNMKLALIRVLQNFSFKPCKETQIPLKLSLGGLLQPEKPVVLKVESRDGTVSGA
Chain of CYP3A4 (P08684 whole entry): as above
Chain of Cytochrome P450 2C9 (P11712 whole entry): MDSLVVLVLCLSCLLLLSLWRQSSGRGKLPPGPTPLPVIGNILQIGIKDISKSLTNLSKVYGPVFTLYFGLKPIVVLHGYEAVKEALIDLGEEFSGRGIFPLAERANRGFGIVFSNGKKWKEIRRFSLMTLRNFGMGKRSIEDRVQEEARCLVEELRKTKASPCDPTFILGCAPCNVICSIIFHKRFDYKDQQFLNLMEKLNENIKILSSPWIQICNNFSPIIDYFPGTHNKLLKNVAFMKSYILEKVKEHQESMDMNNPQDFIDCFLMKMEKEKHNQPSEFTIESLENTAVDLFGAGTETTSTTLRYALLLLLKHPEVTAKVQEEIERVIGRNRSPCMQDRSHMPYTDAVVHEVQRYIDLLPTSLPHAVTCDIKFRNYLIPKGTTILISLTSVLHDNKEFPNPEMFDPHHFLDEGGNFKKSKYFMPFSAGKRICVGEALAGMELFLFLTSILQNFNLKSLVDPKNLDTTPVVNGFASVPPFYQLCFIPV
Chain of CYP2C9 (P11712 whole entry): as above
Chain of Cytochrome P450 2C19 (P33261 whole entry): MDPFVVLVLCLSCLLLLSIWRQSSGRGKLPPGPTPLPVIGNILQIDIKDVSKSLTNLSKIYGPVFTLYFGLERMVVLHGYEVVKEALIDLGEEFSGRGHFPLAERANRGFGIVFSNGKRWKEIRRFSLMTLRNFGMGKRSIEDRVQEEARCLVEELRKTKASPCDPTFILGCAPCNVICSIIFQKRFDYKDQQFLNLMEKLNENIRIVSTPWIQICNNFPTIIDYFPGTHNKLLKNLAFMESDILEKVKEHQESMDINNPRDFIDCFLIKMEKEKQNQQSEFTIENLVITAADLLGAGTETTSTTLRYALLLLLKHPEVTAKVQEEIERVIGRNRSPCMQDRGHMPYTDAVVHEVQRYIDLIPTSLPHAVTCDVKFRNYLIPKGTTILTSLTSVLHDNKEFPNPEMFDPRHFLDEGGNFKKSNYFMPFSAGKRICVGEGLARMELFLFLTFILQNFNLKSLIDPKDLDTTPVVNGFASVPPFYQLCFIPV
Chain of CYP2C19 (P33261 whole entry): as above
Chain of CYP2D6 (P10635 whole entry): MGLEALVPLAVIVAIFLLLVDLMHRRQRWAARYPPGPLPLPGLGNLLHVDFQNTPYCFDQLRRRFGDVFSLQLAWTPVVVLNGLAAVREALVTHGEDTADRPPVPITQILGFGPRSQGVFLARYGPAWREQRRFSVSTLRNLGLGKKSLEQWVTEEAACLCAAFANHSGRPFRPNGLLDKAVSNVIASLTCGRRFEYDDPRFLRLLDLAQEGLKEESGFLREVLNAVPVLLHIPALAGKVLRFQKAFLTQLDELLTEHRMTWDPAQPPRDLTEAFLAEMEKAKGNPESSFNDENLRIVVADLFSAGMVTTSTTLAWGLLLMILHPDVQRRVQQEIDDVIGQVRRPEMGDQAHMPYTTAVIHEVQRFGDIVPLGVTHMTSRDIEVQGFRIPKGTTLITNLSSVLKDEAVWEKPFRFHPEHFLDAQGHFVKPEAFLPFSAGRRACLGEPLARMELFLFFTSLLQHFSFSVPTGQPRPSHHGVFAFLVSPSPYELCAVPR
Chain of Cytochrome P450 2D6 (P10635 whole entry): as above

Consider `CCN(CC)CCOc1c(I)cc(C(=O)c2c(CCCCO)oc3ccccc23)cc1I`, for which the Retention_time in series [1] was 12.7 min. In addition, the Drug metabolism result in series [2] and in series [3] was “metabolite_detected” in each case.

In turn, `CCN(CC)CCOc1c(I)cc(C(=O)c2c(CCC(C)O)oc3ccccc23)cc1I` (stereo not drawn) registered a Retention_time in series [1] of 13.2 min. Also, the Drug metabolism entry in series [2], in series [3] and in [4] was “metabolite_detected” throughout.

Turning to `CCCCc1oc2ccccc2c1C(=O)c1cc(I)c(OCCN(CC)CC)c(I)c1` [AMIODARONE], the activity at 5 min, 30 µM is 39% in series [5] (recombinant enzyme) and 18.7% in series [6]. Moreover, the inhibition (as a rule, the drop in the measured response relative to a control, in per cent) at 8 min, 5 µM in [7] came to 32.7%.

In the case of `COc1ccc(CCN2CCC(Nc3nc4ccccc4n3Cc3ccc(F)cc3)CC2)cc1` [ASTEMIZOLE], the Drug metabolism in series [8] was 32 pmol/min. For the same compound, the inhibition at 8 min, 0.3 µM was -0.6% in series [9]; 1.1% in series [10]; -2.7% in [11]; 6% in [12]; 8.5% in [13]; 20.3% in series [14]. Further, the IC50 (commonly the concentration at which inhibition is half-maximal) in [15] was greater than 30 µM; in series [16], greater than 30 µM; in [17], greater than 30 µM; in [18], 13.7 µM; in series [19] it was greater than 30 µM. Further, the activity at 5 min, 30 µM in series [5] (recombinant CYP2J2, probe terfenadine (hydroxylation)) was 8.3%.
